Measurements reported in ChEMBL document CHEMBL1133596, “Synthesis and antitumor activities of novel pyrimidine derivatives of 2,3-O,O-dibenzyl-6-deoxy-L-ascorbic acid and 4,5-didehydro-5,6- dideoxy-L-ascorbic acid” (J Med Chem, 2000).
Converted amounts (≈) assume the structure as drawn.

Columns and labels:
[1] = system: L1210; test: Evaluated for the inhibition of tumor cell growth of murine leukemia malignant tumor cell line (L1210/0); type: functional, cell-based; settings: Mus musculus
Outline: (§1)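 Proliferation of the murine (L1210/0, FM3A/0) and human T-lymphoblast (Molt4/C8, CEM/0) lines was measured following the procedure originally described for mouse L1210 cells. IC50 is the concentration, in µg/mL, that inhibits tumour cell proliferation by 50%.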

[2] = system: HEL; test: Evaluated for minimum cytotoxic concentration that causes a microscopically detectable alteration of normal HEL cell morphology; type: functional; settings: Homo sapiens
Outline: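 HEL fibroblast cultures were examined by microscope. MCC is the lowest concentration, in µg/mL, that causes a detectable change in normal cell morphology.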

[3] = system: MOLT-4; test: Evaluated for the inhibition of tumor cell growth of Human T-Lymphocyte cells (Molt4/C8); type: functional, cell-based; outline: as §1
[4] = system: CCRF-CEM; test: Evaluated for the inhibition of tumor cell growth of Human T-Lymphocyte cells (CEM/0); type: functional, cell-based; outline: as §1
[5] = system: HEL; test: Evaluated for cytotoxic concentration required to reduce normal human embryonic lung (fibroblast) (HEL) cell growth by 50%; type: functional
Outline: (§2)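 Normal human embryonic lung fibroblasts (HEL) were grown with compound. CC50 is the concentration, in µg/mL, that reduces HEL cell growth by 50%.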

[6] = system: FM3A; test: Evaluated for the inhibition of tumor cell growth of murine mammary carcinoma malignant tumor cell line (FM3A/0); type: functional, cell-based; settings: Mus musculus; outline: as §1
[7] = system: HEL; test: Evaluated for cytotoxic concentration required to reduce normal human embryonic lung (fibroblast) HEL cell growth by 50%; type: functional; outline: as §2
[8] = system: MEF; test: Evaluated for cytotoxicity against murine embryo fibroblasts (MEF); type: functional, Mus musculus
Outline: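 Murine embryo fibroblasts (MEF) were tested for inhibition of proliferation following the method originally described for mouse L1210 cells. Values are given as cytotoxic concentrations in µg/mL.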

In the case of `O=C1OC(C(O)Cn2cc(C(F)(F)F)c(=O)[nH]c2=O)C(OCc2ccccc2)=C1OCc1ccccc1` (stereo not drawn), the IC50 [1] is reported as 26 µg/mL (≈ 50.2 µM), the MCC [2] is reported as 50 µg/mL and the IC50 [3] is reported as 47.4 µg/mL (≈ 91.4 µM). The IC50 [4] was 19 µg/mL (≈ 36.6 µM), the CC50 [5] was 31.7 µg/mL (≈ 61.1 µM) and the IC50 [6] was 38.4 µg/mL (≈ 74.1 µM).

`O=C1OC(C(O)Cn2cc(F)c(=O)[nH]c2=O)C(OCc2ccccc2)=C1OCc1ccccc1` (stereo not drawn) was tested, and the IC50 [1] was 65.6 µg/mL (≈ 140 µM), the MCC [2] was 50 µg/mL and the IC50 [3] was 81.2 µg/mL (≈ 173 µM). For the same molecule, the IC50 [4] was 74 µg/mL (≈ 158 µM), the IC50 [6] was 52.2 µg/mL (≈ 111 µM) and the CC50 [7] was 33.4 µg/mL (≈ 71.3 µM).

For `O=C1O/C(=C\Cn2cc(F)c(=O)[nH]c2=O)C(O)=C1O`, the IC50 [1] was 1.4 µg/mL (≈ 5.18 µM), the MCC [2] was > 50 µg/mL and the IC50 [3] was 31.8 µg/mL (≈ 118 µM). The IC50 [4] was 20.9 µg/mL (≈ 77.4 µM), the CC50 [5] was 23 µg/mL (≈ 85.1 µM) and the IC50 [6] was 0.78 µg/mL (≈ 2.89 µM). The Cytotoxicity [8] was 0.92 µg/mL.

`O=C1O/C(=C\Cn2ccc(=O)[nH]c2=O)C(O)=C1O` was tested, and the IC50 [1] was > 200 µg/mL, the MCC [2] was > 50 µg/mL and the IC50 [3] was > 200 µg/mL. For the same molecule, the IC50 [4] was > 200 µg/mL, the CC50 [5] was > 50 µg/mL and the IC50 [6] was > 200 µg/mL.

For `O=C1OC(C(O)Cn2ccc(=O)[nH]c2=O)C(OCc2ccccc2)=C1OCc1ccccc1` (stereo not drawn), the IC50 [1] was 70.8 µg/mL (≈ 157 µM), the MCC [2] was > 50 µg/mL and the IC50 [3] was 67.8 µg/mL (≈ 151 µM). For the same molecule, the IC50 [4] was 68.6 µg/mL (≈ 152 µM), the IC50 [6] was 74.1 µg/mL (≈ 165 µM) and the CC50 [7] was > 50 µg/mL.

In the case of `O=C1O/C(=C\Cn2ccc(=O)[nH]c2=O)C(OCc2ccccc2)=C1O`, the IC50 [1] is reported as > 200 µg/mL, the MCC [2] is reported as > 50 µg/mL and the IC50 [3] is reported as > 200 µg/mL. The IC50 [4] was > 200 µg/mL, the CC50 [5] was > 50 µg/mL and the IC50 [6] was > 200 µg/mL.

In the case of `O=C1O/C(=C\Cn2cc(C(F)(F)F)c(=O)[nH]c2=O)C(O)=C1O`, the IC50 [1] is reported as 76.1 µg/mL (≈ 238 µM), the MCC [2] is reported as > 50 µg/mL and the IC50 [3] is reported as > 200 µg/mL. For the same molecule, the IC50 [4] was > 200 µg/mL, the CC50 [5] was > 50 µg/mL and the IC50 [6] was 162 µg/mL (≈ 506 µM).

`O=c1[nH]c(=O)n([C@H]2C[C@H](O)[C@@H](CO)O2)cc1F` [FLOXURIDINE] was tested, and the IC50 [1] was 0.0003 µg/mL (≈ 0.00122 µM), the IC50 [3] was 2.6 µg/mL (≈ 10.6 µM) and the IC50 [4] was 0.003 µg/mL (≈ 0.0122 µM). For the same molecule, the IC50 [6] was 0.0008 µg/mL (≈ 0.00325 µM) and the Cytotoxicity [8] was 0.0001 µg/mL.

Molecule `O=c1[nH]cc(F)c(=O)[nH]1` [FLUOROURACIL] has an IC50 [1] of 0.04 µg/mL (≈ 0.308 µM), an IC50 [3] of 2.9 µg/mL (≈ 22.3 µM) and an IC50 [4] of 1.2 µg/mL (≈ 9.23 µM). It also gave an IC50 [6] of 0.02 µg/mL (≈ 0.154 µM) and a Cytotoxicity [8] of 0.2 µg/mL.
